CC50, EC50 and selectivity ratio data for 21 compounds are collected here from ChEMBL document CHEMBL4613269, “2-((4-Arylpiperazin-1-yl)methyl)benzonitrile Derivatives as Orally Available Inhibitors of Hepatitis C Virus with a Novel Mechanism of Action” (J Med Chem, 2020).

Data set [1] in a line: Cytotoxicity in human Huh7.5 cells assessed as reduction in cell viability incubated for 96 hrs by MTT assay. It counts as cell-based. The essentials:
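Huh7.5 cells seeded 24 h before compound addition. Viability read by MTT at 96 h. Eight-step 1:5 serial dilutions in triplicate; CC50 by Reed & Muench; three independent experiments.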

The subject of a further data set is Hepatitis C virus. Kind of data set: Antiviral activity against HCV J6/JFH/JC1 infected in human Huh7.5 cells incubated for 72 hrs by In-Cell Western assay. It counts as functional, organism-based, Hepacivirus hominis. Particulars: J6/JFH/JC1, Huh7.5, 72 h. The essentials:
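Huh7.5 cells infected with HCVcc (MOI 0.1) and treated with compound at the same time for 72 h. Cells fixed with PFA, permeabilized, then stained for HCV Core and GAPDH with IR-dye secondaries. Core signal normalized to GAPDH. Eight-step 1:5 dilutions in triplicate; EC50 by Reed & Muench; mean of three experiments.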

The nature of data set [2]: Selectivity index, ratio of CC50 for cytotoxicity in human Huh7.5 cells assessed as reduction in cell viability incubated for 96 hrs by MTT assay to EC50 for antiviral activity against HCV J6/JFH/JC1 infected in human Huh7.5 cells incubated for 72 hrs by In-Cell Western assay. Format: toxicity, cell-based. Particulars: read-out: Ratio CC50/EC50. The essentials:
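HCVcc (MOI=0.1) infected Huh7.5 cells co-treated with eight-step 1:5 serial dilutions, triplicate wells. After 72 h, fixed, permeabilized, and stained for HCV Core and GAPDH with IR-dye secondaries. Core normalized to GAPDH. CC50 came from MTT at 96 h in uninfected Huh7.5 cells. EC50/CC50 were derived by Reed & Muench, mean ± SD of three independent experiments.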
(Tetrazolium assays rely on reduction of a dye to a coloured formazan, in cell work by metabolically active cells.)

One may read the CC50 as the concentration at which the toxic effect on the cells reaches its halfway point. In general, EC50 refers to the midpoint of the concentration-response curve. Lower therefore signals a more potent agent.

Take `CN(C)CCCN(C)c1ccc(C#N)c(CN2CCN(c3ccc(Cl)cc3)CC2)c1`: the CC50 at 96 h in data set [1] was 15.6 µM. The compound also gave a concentration giving a half-maximal response (EC50) in the data set on Hepatitis C virus of 0.423 µM. In addition, in data set [2], the selectivity ratio is 36.
For the compound `CN(C)CCN(C)c1ccc(C#N)c(CN2CCNCC2)c1`, the CC50 at 96 h in data set [1] was greater than 200 µM. For the same compound, in the data set on Hepatitis C virus, the EC50 was determined as 35 µM. In data set [2], the selectivity ratio is greater than 5.
On to `N#Cc1ccc(OCCN2CCCC2)cc1CN1CCN(c2ccc(Cl)cc2)CC1`, for which the CC50 at 96 h in data set [1] worked out at 16.6 µM. The same compound registered an EC50 in the data set with Hepatitis C virus of 0.814 µM. Besides, the selectivity ratio in data set [2] amounted to 20.
The corresponding values for `CN1CCCN(c2ccc(C#N)c(CN3CCN(c4ccc(Cl)cc4)CC3)c2)CC1` are 12.5 µM, 0.153 µM and 81.
In the same order, the values of `CN(C)CCN(C)c1ccc(C#N)c(CN2CCN(c3ccc(F)cc3)CC2)c1` are 52.1 µM, 0.749 µM and 70.
For `CCN1CCCC1CNc1ccc(C#N)c(CN2CCN(c3ccc(Cl)cc3)CC2)c1` (stereo not drawn), in data set [1], the 50% cytotoxic concentration (CC50) at 96 h was 7.64 µM. Moreover, the EC50 with Hepatitis C virus was 0.454 µM. In addition, the selectivity ratio in data set [2] is 16.
The corresponding values for `CN(C)CCN(C)c1ccc(C#N)c(CN2CCN(c3ccc([N+](=O)[O-])cc3)CC2)c1` are 12.8 µM, 0.314 µM and 40.
In the same order, the values of `CN(C)c1ccc(C#N)c(CN2CCN(c3ccc(Cl)cc3)CC2)c1` are greater than 200 µM, 57.5 µM and greater than 3.
In the same order, the values of `N#Cc1ccc(N2CCNC(=O)C2)cc1CN1CCN(c2ccc(Cl)cc2)CC1` are greater than 200 µM, 79.4 µM and greater than 2.
As to `CN1CCN(c2ccc(C#N)c(CN3CCN(c4ccc(Cl)cc4)CC3)c2)CC1`, in data set [1], the CC50 at 96 h turned out to be 16.1 µM. Moreover, a half-maximal response with Hepatitis C virus (EC50) required 0.783 µM. In data set [2], the selectivity ratio turned out to be 20.
As for `CN(C)CCN(C)c1ccc(C#N)c(CN2CCC(c3ccc(Cl)cc3)CC2)c1`, the CC50 at 96 h in data set [1] was 3.75 µM. This compound returned a concentration giving a half-maximal response (EC50) with Hepatitis C virus of 0.142 µM. The selectivity ratio in data set [2] is 26.
For `CN(C)CCN(C)c1ccc(C#N)cc1CN1CCN(c2ccc(Cl)cc2)CC1`, in data set [1], the CC50 at 96 h came out at 14.6 µM. The response in the data set on Hepatitis C virus was half-maximal at 1.33 µM (EC50). For the same compound, the selectivity ratio in data set [2] stood at 11.
In the same order, the values of `CC1CN(Cc2cc(N(C)CCN(C)C)ccc2C#N)CCN1c1ccc(Cl)cc1` (stereo not drawn) are 13.7 µM, 0.321 µM and 42.
In the same order, the values of `N#Cc1ccc(N2CCC(N3CCCC3)CC2)cc1CN1CCN(c2ccc(Cl)cc2)CC1` are 13.5 µM, 0.318 µM and 42.
The corresponding values for `CCC(=O)N(C)CCN(C)c1ccc(C#N)c(CN2CCN(c3ccc(Cl)cc3)CC2)c1` are 40 µM, 7.29 µM and 5.
Consider `CN(C)CCN(C)c1ccc(C#N)c(CN2CCN(c3ccc(Cl)cc3F)CC2)c1`, for which the CC50 at 96 h in data set [1] was 13.2 µM. The compound further yielded an EC50 in the data set with Hepatitis C virus of 0.205 µM. In data set [2], the selectivity ratio turned out to be 64.
Turning to `CN(C)CCNc1ccc(C#N)c(CN2CCN(c3ccc(Cl)cc3)CC2)c1`, the CC50 at 96 h in data set [1] turned out to be 14.8 µM. Moreover, the response in the data set with Hepatitis C virus was half-maximal at 0.952 µM (EC50). The selectivity ratio in data set [2] is 15.
The corresponding values for `CN(C)CCN(C)c1ccc(C#N)c(CN2CCN(c3ccccc3)CC2)c1` are 50.2 µM, 0.902 µM and 55.
The corresponding values for `N#Cc1ccc(NCCN2CCOCC2)cc1CN1CCN(c2ccc(Cl)cc2)CC1` are 76.3 µM, 4.69 µM and 16.
`Cc1cc(Cl)ccc1N1CCN(Cc2cc(N(C)CCN(C)C)ccc2C#N)CC1`: the CC50 at 96 h in data set [1] was determined as 10.1 µM. The compound further showed an EC50 with Hepatitis C virus of 0.203 µM. Besides, the selectivity ratio in data set [2] is 49.
Take `CN(C)CCN(C)c1ccc(C#N)c(CN2CCN(c3ccc(Cl)nc3)CC2)c1`: the cytotoxic concentration (CC50) at 96 h in data set [1] came out at 52.6 µM. The compound also registered an EC50 in the data set with Hepatitis C virus of 2.51 µM. For the same compound, in data set [2], the selectivity ratio turned out to be 21.
